Fewer inactive variants are shown than the library holds.
B1: tRNA (parent)
chain: GUUCCGUUGGCGUAAUGGUAACGCGUCUCCCUCCUAAGGAGAAGACUGCGGGUUCGAGUCCCGUACGGAACG

Variants of: B1
Assay: yeast fitness relative to wild type (ratio to wild type); higher = fitter; tRNA-Arg(CCU), competitive growth, 37 C, YPD
How it was run: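 The tRNA-Arg(CCU) gene variants were made by chemical synthesis with a 3% per-site mutation rate at 69 sites and inserted at the native genomic locus of Saccharomyces cerevisiae. After pooling, the strains were competed in YPD at 37°C for 24 hours in six parallel replicates. Gene amplicons from the start population and each end population were read by 100-nucleotide paired-end sequencing, and Darwinian fitness relative to wild type was taken from genotype frequency changes. Genotypes needed ≥ 100 starting reads, and estimates < 0.5 were set to 0.5.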

Row | Variant | yeast fitness
1 | A15C U26C C62U | ≤ 0.5
2 | A15G A40G A65G | 0.663
3 | A15C G23C C55A A65G | ≤ 0.5
4 | A15G C30G C49G A65U | ≤ 0.5
5 | A15G G17C C33A C46A G52A G63C | ≤ 0.5
6 | A15G A43U A69C | 0.8
7 | A15G A69C | 0.999
8 | A15C C46U U64C A70G | ≤ 0.5
9 | A15G G18A C49A | ≤ 0.5
10 | A15C G63A | 0.61
11 | A15C G63C | 0.616
12 | A15G C29U C34G A40C | 0.694
13 | A15G C61A C62G G68A | ≤ 0.5
14 | A15G G25C C55U | 0.562
15 | A15G C24G U32A G41A A69U | ≤ 0.5
16 | A15C U28A C34G C55A A57U U59C C60U | ≤ 0.5
17 | A15G A21C C24U | ≤ 0.5
18 | A15G A40C G50A | ≤ 0.5
19 | A15G A20U C29G A43G | ≤ 0.5
20 | A15C U16A A45U G48C C61U | ≤ 0.5
21 | A15C C61U A69U | 0.571
22 | A15C C31U U32C | 0.5
23 | A15C G39A C62U | 0.553
24 | A15G A36G G44C | 0.659

Row | Variant | yeast fitness
25 | A15G A37U A43C | 0.518
26 | A15G G18A | 0.793
27 | A15G G18U | 0.75
28 | A15C U16C A37C C60A | ≤ 0.5
29 | A15G G17A | 0.881
30 | A15C G56C U59C | ≤ 0.5
31 | A15G C30U C31A A36C | ≤ 0.5
32 | A15G C24A G52A | ≤ 0.5
33 | A15G C30A A43G A57U | 0.529
34 | A15G A37C | 0.666
35 | A15G A37G | 0.795
36 | A15G A42G G48A | 0.774
37 | A15G C29U A43C A69U | 0.536
38 | A15G C55A | 0.727
39 | A15C C49G C55G | 0.668
40 | A15G C31G U47G C49G | 0.545
41 | A15G G23C C30A A42C G51C | 0.537
42 | A15G C24A G63A | ≤ 0.5
43 | A15G C29A U64C | ≤ 0.5
44 | A15G G17A C49U | 0.687
45 | A15C U16C A43U A70G | 0.532
46 | A15C U19A | 0.817
47 | A15C U59A A69C | ≤ 0.5
48 | A15G C31A G41C G56A G58C | ≤ 0.5

Row | Variant | yeast fitness
49 | A15G A42C | 0.863
50 | A15G G18A C46U | 0.645
51 | A15G A42G A45C | 0.557
52 | A15C U47A G52A | 0.576
53 | A15C C49A G67C | ≤ 0.5
54 | A15G G25A U32G A40G C60G | 0.501
55 | A15C C33U C49U | ≤ 0.5
56 | A15C U35G | 0.621
57 | A15G A20U C60G | 0.542
58 | A15G G44C A57U | ≤ 0.5
59 | A15C C31U G48C A65C | ≤ 0.5
60 | A15G A37G G38A A45U | 0.507
61 | A15G A20U C24G A42G U54C | 0.575
62 | A15G C31A A70U | 0.639
63 | A15G C24G C66G G67A | 0.64
64 | A15G C49G G63C | 0.594
65 | A15G A36C G50A | ≤ 0.5
66 | A15G A21U A36U C49U G52C C62A G67A | ≤ 0.5
67 | A15G C49G | 0.782
68 | A15G G17A C29G C31U A65G C66G | 0.552
69 | A15C U26G U28C A37G G41A C49G C62U | ≤ 0.5
70 | A15G C24U C29U C30G U35G A70G | ≤ 0.5
71 | A15C G68C | 0.633
72 | A15C G68U | 0.735

Row | Variant | yeast fitness
73 | A15G A20C C29G G67A | ≤ 0.5
74 | A15G A20C U54A | ≤ 0.5
75 | A15G C34U A40U | ≤ 0.5
76 | A15G A20C C34A | ≤ 0.5
77 | A15C C46U A57G C66A | ≤ 0.5
78 | A15C C34A G63C | ≤ 0.5
79 | A15G G58A G63A G68C | ≤ 0.5
80 | A15C C66U | 0.605
81 | A15G C30G C55A | ≤ 0.5
82 | A15C G23C G39C G63A A69C | ≤ 0.5
83 | A15G A20C C24G | 0.626
84 | A15G C22U | 0.871
85 | A15G A42C C49A | 0.527
86 | A15G A20U G39A A69C | ≤ 0.5
87 | A15C C31U G63A | ≤ 0.5
88 | A15C U35G A57G C66G | 0.56
89 | A15G G41A A43U G50C | ≤ 0.5
90 | A15C C31U G68C | ≤ 0.5
91 | A15G G38C C49U | 0.544
92 | A15C C46U A69U | 0.814
93 | A15G A20C C24G A57G | ≤ 0.5
94 | A15C G17A C29A C30U C62G U64A | ≤ 0.5
95 | A15C C55G | 0.593
96 | A15C C55U | 0.625

Row | Variant | yeast fitness
97 | A15G G63C | 0.918
98 | A15G A70G | 0.999
99 | A15G A70C | 1.04
100 | A15C G18A | 0.74
101 | A15G G68A | 0.894
102 | A15G C27G A36U G39C A69C | ≤ 0.5
103 | A15G G48A C66U | 0.747
104 | A15G A20U C34A C60A A70C | ≤ 0.5
105 | A15C C34G U35G A36U U59A | ≤ 0.5
106 | A15C G18A C24A C34U C46G | ≤ 0.5
107 | A15C U19A G39A | 0.519
108 | A15C C49U | 0.896
109 | A15C C49G | 0.652
110 | A15G A65G A70C | 0.714
111 | A15G C31G U35C A37U A57U | ≤ 0.5
112 | A15G C29A A42C A70U | ≤ 0.5
113 | A15C G56A C61U C66U | ≤ 0.5
114 | A15G C24G U26A G52A | 0.589
115 | A15G G48C | 0.841
116 | A15G G48A | 0.879
117 | A15G C27G A70U | 0.543
118 | A15G G23C U28A | ≤ 0.5
119 | A15G A21C U54G A65U | ≤ 0.5
120 | A15G A43U A57C | 0.559

Row | Variant | yeast fitness
121 | A15G C31G | 0.852
122 | A15G C31U | 0.987
123 | A15C U19C A21G C34U | ≤ 0.5
124 | A15C G17A C22U G23C G51A | 0.565
125 | A15G A20U U26C C29G U32A | 0.591
126 | A15C G48C C61A | ≤ 0.5
127 | A15G G50A G58C C66U | ≤ 0.5
128 | A15C G38A U54A A57U | ≤ 0.5
129 | A15G C29A A69C | 0.517
130 | A15G C46A | 0.884
131 | A15G C46U | 0.987
132 | A15G U19A U28A C55A A65U | ≤ 0.5
133 | A15C G44C | 0.684
134 | A15C C46U G50A | 0.711
135 | A15C C34G A37U C46G | ≤ 0.5
136 | A15G A20G C31U | 0.59
137 | A15C G17A A45C | ≤ 0.5
138 | A15C U35C A42G G67U | ≤ 0.5
139 | A15G C31U C60A | 0.584
140 | A15C G48A | 0.946
141 | A15G A21G C27U U47C G56C A57G C66G | ≤ 0.5
142 | A15G C31G U35C A43C A57C G58A | ≤ 0.5
143 | A15G C27A A43G | ≤ 0.5
144 | A15G C62G C66U | 0.535

Row | Variant | yeast fitness
145 | A15G C62G C66G | ≤ 0.5
146 | A15G C31U G58A | 1.03
147 | A15G G41C A43C G67A | 0.535
148 | A15G C31G U35C A43C | 0.586
149 | A15C C49U U54C C55G U64C | ≤ 0.5
150 | A15G C24G U26A | 0.656
151 | A15C U16A C31G C34U A69U | ≤ 0.5
152 | A15C G67A | 0.698
153 | A15G A20G C49A C61U C62A G67C | ≤ 0.5
154 | A15G G23C G38C G52C U54C G58A | ≤ 0.5
155 | A15C G18A A20U | ≤ 0.5
156 | A15G A42C A45C G48A | 0.63
157 | A15G C34U A36G | 0.563
158 | A15C G23C C31U A57C C66U | ≤ 0.5
159 | A15G U19A U28A | ≤ 0.5
160 | A15G C27A | 0.786
161 | A15G C31A A65G | ≤ 0.5
162 | A15G G44A G58A | 0.992
163 | A15G G67U | 0.662
164 | A15G G67C | 0.706
165 | A15G G67A | 0.868
166 | A15G A57U C60G G68C | ≤ 0.5
167 | A15C U32A | 0.595
